From ChEMBL document CHEMBL1649302, “New small-molecule inhibitor class targeting human immunodeficiency virus type 1 virion maturation” (Antimicrob Agents Chemother, 2009)

How the values were obtained:
[1] = test system: Human immunodeficiency virus 1; assay: Antiviral activity HIV1 92HT594 infected in human PBMC after 7 days by scintillation counting; type: functional, organism-based; conditions: Human immunodeficiency virus 1, 92HT594, 168 h
Outline: (§1)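 PBMCs came from buffy coats pooled from 3–4 seronegative donors, were PHA-stimulated (1.5 μg/ml, 3 days) and frozen. Thawed cells were infected 1 h at 37°C with virus input set by TCID50, then pelleted and resuspended in IL-2 (10 ng/ml). They were plated at 4 × 10⁵ cells/ml onto compounds for 7 days at 37°C. Supernatant RT activity was measured by Quan-T-RT scintillation assay.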

[2] = test system: Human immunodeficiency virus 1; assay: Antiviral activity HIV1 96USHIPS7 infected in human PBMC after 7 days by scintillation counting; type: functional, organism-based; conditions: Human immunodeficiency virus 1, 96USHIPS7, 168 h
Outline: (§2)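 Fresh PBMCs from HIV/HBV-seronegative donors were PHA-stimulated (4 μg/ml, 48–72 h) and kept with IL-2 (20 U/ml), with at least two donors pooled. Cells were seeded at 5 × 10⁴/well and infected (final MOI ≅0.1) with nine compound concentrations in triplicate wells. After 7 days, reverse transcriptase activity was measured in cell-free supernatant.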

[3] = Therapeutic index, ratio of CC50 for human PBMC to EC50 for HIV1 92BR004 infected in human PBMC; conditions: read-out: TI
Outline: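 TI was the mean PBMC CC50 divided by the mean EC50 from the 7-day PBMC reverse transcriptase assay.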

[4] = test system: Human immunodeficiency virus 1; assay: Antiviral activity against HIV1 harboring spacer peptide A1V mutant protein infected in human HeLa cells assessed as decrease in viral infection after […] by beta-galactosidase reporter gene assay; type: functional, organism-based; conditions: Human immunodeficiency virus 1, HeLa
Outline: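 MT-2 cells were infected for 2 h with wild-type NL4-3 or recombinant NL4-3 carrying CA I201V or SP1 A1V. They were then cocultured with HeLa CD4 LTR/beta-Gal indicator cells in serially diluted compound. Beta-gal reporter was read after 4 days. EC50s are means ± SD of 3–6 experiments. Fold change is mutant EC50 divided by wild-type EC50.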

[5] = Cytotoxicity against human MT2 cells after 6 days by XTT assay; type: cell-based
Outline: (§3)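 Uninfected cells were incubated with half-log compound dilutions for 6 days, then given XTT/PMS for 4 h and read at 450 nm. CC50 was the concentration reducing formazan to 50% of uninfected, compound-free cells. Values are means ± SD from 3–5 experiments or individual values.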

[6] = test system: Human immunodeficiency virus 1; assay: Antiviral activity HIV1 WEJO infected in human PBMC after 7 days by scintillation counting; type: functional, organism-based; conditions: Human immunodeficiency virus 1, WEJO, 168 h; outline: as §2
[7] = Therapeutic index, ratio of CC50 for human MT2 cells to EC50 for HIV1 3B infected in human MT2 cells; type: cell-based; conditions: read-out: TI
Outline: (§4)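 TI was the mean CC50 (XTT, uninfected MT-2) divided by the mean EC50, determined for each cell line in each experiment.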

[8] = Cytotoxicity against human CEM-SS cells after 6 days by XTT assay; type: cell-based; outline: as §3
[9] = Therapeutic index, ratio of CC50 for human MT2 cells to EC50 for HIV1 92HT594 infected in human MT2 cells; type: cell-based; conditions: read-out: TI; outline: as §4
[10] = test system: Human immunodeficiency virus 1; assay: Antiviral activity HIV1 92US076 infected in human PBMC after 7 days by scintillation counting; type: functional, organism-based; conditions: Human immunodeficiency virus 1, 92US076, 168 h; outline: as §2
[11] = Therapeutic index, ratio of CC50 for human PM1 cells to EC50 for HIV1 NL4-3 infected in human PM1 cells; type: cell-based; conditions: read-out: TI
Outline: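 PM1 cells infected at MOI 0.16 for 2 h, washed, then seeded at 1 × 10⁴ cells/well on half-log compound dilutions. After 5 days, supernatant p24 antigen was quantified by ELISA kit. EC50 is the concentration halving p24 versus infected untreated cells. CC50 was measured in PM1 cells by XTT formazan at 450 nm. TI is CC50 divided by EC50.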

[12] = test system: Human immunodeficiency virus 1; assay: Antiviral activity against HIV1 NL4-3 infected in human MT2 cells assessed as protection against virus-induced cytopathogenicity after 6 days by XTT assay; type: functional, organism-based; conditions: Human immunodeficiency virus 1, NL4-3, MT2, 144 h
Outline: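 Host cells were infected with NL4-3 or IIIB (MOI 0.08) or RF (MOI 0.025–0.819) and seeded at 2 × 10⁴/well onto half-log compound dilutions. After 6 days, XTT/PMS was added for 4 h and formazan was read at 450 nm. EC50 was the concentration giving 50% of the formazan of uninfected, compound-free cells.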

[13] = Therapeutic index, ratio of CC50 for human PBMC to EC50 for HIV1 92HT594 infected in human PBMC; conditions: read-out: TI
Outline: (§5)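 Frozen PHA-stimulated (1.5 μg/ml, 3 days) buffy-coat PBMCs pooled from three or four seronegative donors. Infected with a TCID50-based virus input per 10⁶ cells for 1 h at 37°C, then pelleted and resuspended in 10 ng/ml IL-2. Plated at 4 × 10⁵ cells/ml on compound dilutions for 7 days at 37°C. Supernatant RT measured by Quan-T-RT. TI is mean CC50 divided by mean EC50.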

[14] = Therapeutic index, ratio of CC50 for human PBMC to EC50 for HIV1 92BR017 infected in human PBMC; conditions: read-out: TI; outline: as §5
[15] = test system: Human immunodeficiency virus 1; assay: Antiviral activity HIV1 92BR004 infected in human PBMC after 7 days by scintillation counting; type: functional, organism-based; conditions: Human immunodeficiency virus 1, 92BR004, 168 h; outline: as §1
[16] = test system: Human immunodeficiency virus 1; assay: Antiviral activity HIV1 91US056 infected in human PBMC after 7 days by scintillation counting; type: functional, organism-based; conditions: Human immunodeficiency virus 1, 91US056, 168 h; outline: as §2
[17] = Therapeutic index, ratio of CC50 for human PBMC to EC50 for HIV1 93BR021 infected in human PBMC; conditions: read-out: TI
Outline: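 PHA-stimulated (4 μg/ml, 48 to 72 h) PBMCs pooled from at least two seronegative donors, kept with 20 U/ml IL-2, plated at 5 × 10⁴ cells/well. Infected with clinical isolate (final MOI ≅0.1) alongside nine compound concentrations in triplicate wells, 7 days. Supernatant reverse transcriptase activity measured. TI is mean PBMC CC50 divided by mean EC50.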

[18] = Therapeutic index, ratio of CC50 for human PBMC to EC50 for HIV1 92HT596 infected in human PBMC; conditions: read-out: TI; outline: as §5
[19] = test system: Human immunodeficiency virus 1; assay: Antiviral activity against HIV1 Ba-L infected in human PM1 cells assessed as inhibition of viral p24 antigen production after 5 days; type: functional, organism-based; conditions: Human immunodeficiency virus 1, Ba-L, PM1, 120 h
Outline: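 PM1 cells (NL4-3, Ba-L) or MT-2 cells (92HT594, 92HT599) were infected at MOI 0.16 for 2 h and washed. They were plated at 1 × 10⁴ cells/well (2 × 10⁵/ml) onto half-log compound dilutions. Supernatant p24 was quantified by ELISA at day 5. EC50 was the concentration giving a 50% decrease versus infected, compound-free cells.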

[20] = test system: Human immunodeficiency virus 1; assay: Antiviral activity HIV1 92TH014 infected in human PBMC after 7 days by scintillation counting; type: functional, organism-based; conditions: Human immunodeficiency virus 1, 92TH014, 168 h; outline: as §2
[21] = Therapeutic index, ratio of CC50 for human MT2 cells to EC50 for HIV1 NL4-3 infected in human MT2 cells; type: cell-based; conditions: read-out: TI; outline: as §4
[22] = Therapeutic index, ratio of CC50 for human PBMC to EC50 for HIV1 92BR026 infected in human PBMC; conditions: read-out: TI

CC(C)(C)c1ccc(C(Cn2cccc(C(F)(F)F)c2=O)NC2Cc3ccccc3C2)cc1 (configuration not stated)
EC50 [1]: 1100 nM | EC50 [2]: > 17000 nM | selectivity ratio [3]: 52 | EC50 [4]: > 3200 nM | CC50 at 144 h [5]: 15000 nM | EC50 [6]: 1500 nM | selectivity ratio [7]: 1120 | CC50 at 144 h [8]: 20000 nM | selectivity ratio [9]: 79 | EC50 [10]: 7 nM | selectivity ratio [11]: 633 | EC50 [12]: 360 nM | selectivity ratio [13]: 15 | selectivity ratio [14]: 142 | EC50 [15]: 330 nM | EC50 [16]: > 17000 nM | selectivity ratio [17]: 425 | selectivity ratio [18]: 53 | EC50 [19]: 5300 nM | EC50 [20]: > 17000 nM | selectivity ratio [21]: 53 | selectivity ratio [22]: < 1
